# Measured values from ChEMBL document CHEMBL1782036, “Atovaquone derivatives as potent cytotoxic and apoptosis inducing agents” (Bioorg Med Chem Lett, 2009).
# What was measured:
# [1] = tested on: DU-145; assay: Growth inhibition of human DU145 cells after 72 hrs by MTT assay; format: functional, cell-based; details: DU-145, 72 h
# Procedure, shortened: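 Du145 human prostate carcinoma cells were screened by MTT cell-growth inhibition assay. IC50 values are means of three experiments.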
# [2] = tested on: DU-145; assay: Induction of apoptosis in human DU145 cells at 10 uM assessed as dead cell level after 72 hrs by AnnexinV conjugated 7- AAD staining by flow cytometry; format: functional
# Procedure, shortened: (§1)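 Du145 human prostate carcinoma cells exposed to compound for 72 h, then stained with Annexin V and 7-AAD and analysed by flow cytometry. Annexin V detects phosphatidylserine externalised to the outer membrane leaflet, and 7-AAD enters only membrane-compromised cells. Dead cells were those positive for both stains. Untreated cells served as control.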
# [3] = tested on: DU-145; assay: Induction of apoptosis in human DU145 cells at 10 uM assessed as live cell level after 72 hrs by AnnexinV conjugated 7- AAD staining by flow cytometry; format: functional
# Procedure, shortened: (§2)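 Du145 cells were treated for 72 h and stained with Annexin V conjugate plus 7-AAD. Flow cytometry read PS externalization and membrane integrity, scoring cells as live (double negative), early apoptotic, or late apoptotic/necrotic (double positive). Untreated cells served as the control.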
# [4] = tested on: HT-29; assay: Antiproliferative activity against human HT-29 cells after 72 hrs by MTT assay; format: functional, cell-based; details: HT-29, 72 h
# [5] = tested on: DU-145; assay: Induction of apoptosis in human DU145 cells at 5 uM assessed as late apoptosis/ necrotic cells level after 72 hrs by AnnexinV conjugated 7- AAD staining by flow cytometry; format: functional; procedure, shortened: as §2
# [6] = tested on: KB; assay: Antiproliferative activity against human KB cells after 72 hrs by MTT assay; format: functional, cell-based
# [7] = tested on: IMR-90; assay: Antiproliferative activity against human IMR90 cells after 72 hrs by MTT assay; format: cell-based; details: IMR-90, 72 h
# [8] = tested on: DU-145; assay: Induction of apoptosis in human DU145 cells at 5 uM assessed as live cell level after 72 hrs by AnnexinV conjugated 7- AAD staining by flow cytometry; format: functional; procedure, shortened: as §2
# [9] = tested on: OS-RC-2; assay: Antiproliferative activity against human OS-RC2 cells after 72 hrs by MTT assay; format: functional, cell-based; details: OS-RC-2, 72 h
# [10] = Antiproliferative activity against human L78 cells after 72 hrs by MTT assay; format: functional, cell-based; details: L78, 72 h
# [11] = tested on: MOLT-4; assay: Antiproliferative activity against human MOLT4 cells after 72 hrs by MTT assay; format: functional, cell-based; details: MOLT-4, 72 h
# [12] = tested on: SGC-7901; assay: Antiproliferative activity against human SGC7901 cells after 72 hrs by MTT assay; format: functional, cell-based; details: SGC-7901, 72 h
# [13] = tested on: HepG2; assay: Antiproliferative activity against human HepG2 cells after 72 hrs by MTT assay; format: functional, cell-based; details: HepG2, 72 h
# [14] = tested on: HeLa; assay: Antiproliferative activity against human HeLa cells after 72 hrs by MTT assay; format: functional, cell-based
# [15] = tested on: MCF7; assay: Antiproliferative activity against human MCF7 cells after 72 hrs by MTT assay; format: functional, cell-based; details: MCF7, 72 h
# [16] = tested on: U-251; assay: Antiproliferative activity against human U251 cells after 72 hrs by MTT assay; format: functional, cell-based; details: U-251, 72 h
# [17] = tested on: DU-145; assay: Induction of apoptosis in human DU145 cells at 5 uM assessed as early apoptosis level after 72 hrs by AnnexinV conjugated 7- AAD staining by flow cytometry; format: functional; procedure, shortened: as §2
# [18] = tested on: A549; assay: Antiproliferative activity against human A549 cells after 72 hrs by MTT assay; format: functional, cell-based; details: A549, 72 h
# [19] = tested on: DU-145; assay: Induction of apoptosis in human DU145 cells at 5 uM assessed as dead cell level after 72 hrs by AnnexinV conjugated 7- AAD staining by flow cytometry; format: functional; procedure, shortened: as §1
# [20] = tested on: DU-145; assay: Induction of apoptosis in human DU145 cells at 10 uM assessed as late apoptosis/ necrotic cells level after 72 hrs by AnnexinV conjugated 7- AAD staining by flow cytometry; format: functional; procedure, shortened: as §2
# [21] = tested on: HT-1080; assay: Antiproliferative activity against human HT1080 cells after 72 hrs by MTT assay; format: functional, cell-based; details: HT-1080, 72 h
# [22] = tested on: DU-145; assay: Induction of apoptosis in human DU145 cells at 10 uM assessed as early apoptosis level after 72 hrs by AnnexinV conjugated 7- AAD staining by flow cytometry; format: functional; procedure, shortened: as §2
Structure (SMILES),IC50 [1] [µM],Activity [2] [%],Activity [3] [%],IC50 [4] [µM],Activity [5] [%],IC50 [6] [µM],IC50 [7] [µM],Activity [8] [%],IC50 [9] [µM],IC50 [10] [µM],IC50 [11] [µM],IC50 [12] [µM],IC50 [13] [µM],IC50 [14] [µM],IC50 [15] [µM],IC50 [16] [µM],Activity [17] [%],IC50 [18] [µM],Activity [19] [%],Activity [20] [%],further results
Cc1cccc(N2CCN(C3=CC(=O)c4ccccc4C3=O)CC2)c1,7.4,,,,,,,,,,,,,,,,,,,,
Cc1ccccc1N1CCN(C2=CC(=O)c3cccc(O)c3C2=O)CC1,2.3,3.64,18.75,2.8,15.49,6.6,> 50,69.54,4.4,15.1,> 50,5.3,10.3,7.2,9.7,10.2,3.89,5.3,11.08,59.33,IC50 [21]: 11 µM; Activity [22]: 18.28%
COc1cc(OC)cc(N2CCN(C3=CC(=O)c4ccccc4C3=O)CC2)c1,14.9,,,,,,,,,,,,,,,,,,,,
COc1ccc(N2CCN(C3=CC(=O)c4ccccc4C3=O)CC2)cc1,46.1,,,,,,,,,,,,,,,,,,,,
COc1ccccc1N1CCN(C2=CC(=O)c3cccc(O)c3C2=O)CC1,1.8,3.4,23.55,2.8,42.79,2.8,> 50,46.26,1.9,4.6,25.8,6.8,3.9,6.5,5.6,4.4,5.88,3.6,5.08,62.93,IC50 [21]: 5.1 µM; Activity [22]: 10.13%
O=C1C=C(N2CCC(c3ccccc3)CC2)C(=O)c2c(O)cccc21,3,7.68,50.85,5.4,37.56,2.2,> 50,53.01,0.7,13.4,2.7,11.1,9.7,8.6,8.8,10.8,3.87,> 50,5.57,38.3,IC50 [21]: 11.1 µM; Activity [22]: 3.17%
O=C1C=C(N2CCN(c3ccccc3)CC2)C(=O)c2ccccc21,9.9,,,,,,,,,,,,,,,,,,,,
O=C1C=C(N2CCN(c3ccc(F)c(Cl)c3)CC2)C(=O)c2ccccc21,32.2,,,,,,,,,,,,,,,,,,,,
